Screening data deposited in PubChem BioAssay by several laboratories.
NF-kB neuron act: activators of NF-kB expression in neurons, primary screen, cell-based, HTS. human neuronal cells, NF-kB reporter expression; hits give high values. fold change at 12.5 µM. 1.6% of 190,000 active. AID 1239, 2008; in the data active = fold change above about 3.3
FLuc inhib CS: firefly luciferase enzyme inhibitors, primary screen, artefact control for luciferase-based inhibitor screens, biochemical, luminescence, ATPLite | Luciferin 4-monooxygenase (Photinus pyralis), P08659 | 10 min | inhibition, % at 10 µM | 1.5% of 200,000 active;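 active = inhibition above about 50% when tested at 10 µM, limit read from the data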
Target sequence (P08659 whole entry, looked up): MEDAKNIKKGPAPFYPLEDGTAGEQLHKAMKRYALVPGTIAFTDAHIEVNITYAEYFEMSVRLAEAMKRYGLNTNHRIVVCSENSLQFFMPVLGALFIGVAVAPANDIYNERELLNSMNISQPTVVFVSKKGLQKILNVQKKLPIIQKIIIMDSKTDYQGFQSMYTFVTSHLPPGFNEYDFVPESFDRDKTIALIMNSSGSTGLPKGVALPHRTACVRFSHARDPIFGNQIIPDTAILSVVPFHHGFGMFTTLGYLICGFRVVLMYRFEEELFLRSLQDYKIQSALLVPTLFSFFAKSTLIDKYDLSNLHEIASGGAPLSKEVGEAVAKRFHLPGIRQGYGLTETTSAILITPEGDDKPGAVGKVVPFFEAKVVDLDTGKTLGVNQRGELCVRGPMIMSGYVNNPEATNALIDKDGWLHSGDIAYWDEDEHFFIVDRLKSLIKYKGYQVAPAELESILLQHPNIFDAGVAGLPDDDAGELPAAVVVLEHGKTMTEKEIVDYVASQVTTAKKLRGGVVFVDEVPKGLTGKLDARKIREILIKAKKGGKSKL
FLuc act counter: FLuc activators, initial screening, artefact control for FLuc-dependent activation tests, biochemical, ATPlite luminescence | ATPlite luciferase biochemical, 10 min; 0 = ATP-free wells, 1 = DMSO control | activation factor at 10 µM | 200,000 tested, under 10 active;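 active = luciferase activation factor, scaled between plate controls, of at least 2 with compound at 10 µM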
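Material: Luciferase/luciferin reagent mix | Doses: Test compounds dosed from 2 mM stocks in 100% DMSO | Timing: 10 min incubation after luciferase reagent addition, room temperature | Measured by: Luminescence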
APP 5'UTR act: activators of APP 5'UTR luciferase reporter, primary screen, SH-SY5Y cells. AID 1276, 2008. SH-SY5Y APP 5'UTR luciferase reporter, luminescence; zero percent = DMSO vehicle wells. activation, % at 2 µM. 1% of 190,000 active;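 active = activation above a set limit, based on mean plus 3 SD of controls, cut at about 140% in these data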
Rad51 HR inh: human RAD51 strand exchange inhibitors, primary screen, biochemical, fluorescence; DNA repair protein RAD51 homolog 1 (Homo sapiens), Q06609; hRad51 DNA strand exchange, fluorescence dequenching; inhibition, % at 10 µM; 0.085% of 200,000 active;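 active = inhibition above 40% at the single screening dose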;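 also: 0% = DMSO control wells and 100% = blanks with heterologous ssDNA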
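Test system: preformed human Rad51 ssDNA filaments; also added: Donor/quencher-labelled 47-bp dsDNA substrate; doses: 10 µM final, single point; times: 37 °C 15-min filament assembly, 30-min compound preincubation, 15-min exchange; detection: FRET fluorescence dequenching, excitation 485 nm, emission 520 nm; read-out basis: Fluorescence-based percent inhibition, control- and blank-normalised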
STAT1 activator: STAT1 signaling activators, primary screen, cell-based, HTS, luciferase reporter; NIH 3T3 STAT1-luciferase reporter, IFN-gamma, luminescence; 100% = IFN-gamma alone, no compound; activation (% of control), % at 5.5 µM; 2.6% of 200,000 active; AID 932, 2007;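 active = activation above the screen-wide mean activation plus 3 SD, cut at about 130% in these data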;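 also: raw ratio to IFN-gamma control signal so 100% means no change and 0% no light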
* marks the source's active call; other numbers are inactive results; / = no result shown. Hits are enriched below; roughly 3.9% of the tested compounds scored in any of these assays.

SMILES	NF-kB neuron act	FLuc inhib CS	FLuc act counter	APP 5'UTR act	Rad51 HR inh	STAT1 activator
COc1ccc(-c2nnc(SCc3ccccc3F)o2)cc1	7.7*	28	0.7	157*	-14	142*
O=c1[nH]n(Cc2ccccc2)c(=O)c2ccccc12	4.9*	-4	1	3	0	109
CS(=O)(=O)N1CCN(c2ccc(NC(=O)c3ccc(Br)o3)cc2)CC1	1.9	10	0.9	27	-4	130*
CC1(C)CC(=O)c2sc(NC(=O)c3cccs3)nc2C1	3.4*	95*	0.1	118	3	103
Fc1ccc(N/N=C/C=C/c2ccccc2)c(F)c1	2.3	-7	1.1	54	1	137*
COc1ccccc1NC(=O)Cn1cnc2c(nnn2-c2ccc(C)cc2)c1=O	0.91	1	1	6	-41	102
Cc1ccc(-c2nc3ccc([N+](=O)[O-])cc3[nH]2)cc1	5.9*	61*	0.4	152*	11	71
O=C(Nc1ccc(-c2cn3ccsc3n2)cc1)C1CC1	3.2	87*	0.1	83	2	111
O=C(O[C@H]1[C@H](Oc2ccccc2COC(=O)C2(O)C=CCCC2=O)O[C@H](CO)[C@@H](O)[C@@H]1O)c1ccccc1 (some centres undefined)	/	/	/	/	2	/
CCN(CC)CC(=O)Nc1nc(-c2ccc(Cl)cc2)cs1	1.1	-8	1.1	-12	12	103
C#CCOCCOCCOCCNc1nc(N2CCN(C(=O)[C@H](CCCCN)n3cc([C@@H](N)C(C)CC)nn3)CC2)nc(N2CCN(C(=O)[C@H](Cc3cc4ccccc4[nH]3)n3cc([C@@H](N)CC(C)C)nn3)CC2)n1 (some centres undefined)	0.88	0	1	4	/	95
CC(C)(C)C(=O)O/N=C(\N)c1ccc(Br)cc1	/	/	/	/	17	/
C/C(=N/Oc1nc(C)cc(C)n1)c1ccc(Br)cc1	1.1	-5	1.1	-4	2	105
Cc1ccc(C(=O)Nc2cnc3ccccn3c2=O)cc1	2.6	16	0.8	39	-1	132*
CCOc1ccc(NC(=O)c2nsc(Cl)c2Cl)cc1	6.4*	51*	0.5	234*	6	150*
O=C(/C=C/c1cccc([N+](=O)[O-])c1)Nc1ccccn1	0.75	-2	1	54	-9	110
O=C(CN1C(=O)c2ccccc2C1=O)N1CCN=C1c1ccccc1	/	/	/	/	-6	/
O=C(CC(Nc1ccccc1Cl)C(=O)O)c1ccccc1 (centres undefined)	0.61	19	0.8	172*	5	127
CCCCCN=Cc1c(C)[nH]n(-c2nc3ccccc3s2)c1=O	1.1	52*	0.5	55	-2	128
COc1ccc(C(=O)Nc2cc(C)on2)cc1	3.1	73*	0.3	92	-5	122
COc1ccccc1Cc1nc2ccccc2n1S(=O)(=O)c1ccc(Cl)cc1	1.2	-6	1.1	4	9	99
Cc1ccc2c(c1)[nH]c1c(=O)n(Cc3ccco3)cnc12	/	/	/	/	4	/
CC(C)(C)c1ccc(-c2nc(N)nc(N)n2)cc1	/	/	/	/	13	/
CCCCOc1ccc(-c2cnc3ccccc3n2)cc1	3.6*	47	0.5	/	4	149*
CCCc1nnc(NC(=O)Cn2c(=O)oc3cc(Br)ccc32)s1	1.1	-1	1	12	-10	113
SMILES	NF-kB neuron act	FLuc inhib CS	FLuc act counter	APP 5'UTR act	Rad51 HR inh	STAT1 activator
COc1cccc(NC(=O)C23CCC(C)(C(=O)O2)C3(C)C)c1 (centres undefined)	1.1	-2	1	18	8	99
Cc1cc(C)n2nc(-c3ccccc3)cc2n1	3.7*	31	0.7	127	-1	142*
Cc1ccc(-c2cc(C(F)F)n3ncc(C(=O)N4CCCCC4c4cccnc4)c3n2)cc1 (centres undefined)	1.1	-1	1	-15	-6	91
O=C1C(c2ccncc2)=C(O)c2ccccc21	3.5*	83*	0.2	160*	/	101
COc1cccc(C2NC(=O)N(CCCC(=O)O)C(C)=C2C(=O)OCc2ccccc2)c1 (centres undefined)	/	/	/	/	-3	/
CCOc1cc(NC(=S)NCCCN2CCOCC2)c(OCC)cc1NC(=O)c1ccc(C)cc1	1.1	-1	1	-6	-28	122
Cn1cc(/C=N/n2cnc3sc4c(c3c2=O)CCCC4)c2ccccc21	0.91	-2	1	11	1	85
CC(=O)NCC(=O)N1CCCC(C(=O)c2ccc(Oc3ccccc3)cc2)C1 (centres undefined)	1.5	5	1	8	/	105
O=C(Nc1nnc(-c2ccc(Cl)cc2)o1)C1CCCCC1	/	/	/	/	9	/
COc1ccc(/C=N/NC(=O)CC(=O)N/N=C/c2ccc(OC)cc2)cc1	1.2	-5	1.1	-17	1	103
CCOC(=O)NC(=O)CSc1nc(C)cc(C)c1C#N	3.4*	36	0.6	113	7	122
Cc1cccc(-c2noc(-c3cc4ccccc4oc3=O)n2)c1	3.6*	33	0.7	7	-6	117
COCC(=O)NC1(c2nnnn2CCOC(=O)Nc2ccc(Cl)cc2)CCCCC1	0.99	-1	1	0	-2	96
CC(C)Oc1cc(O)c2c(=O)c(-c3ccc(O)cc3)coc2c1	9*	38	0.6	164*	8	128
C(=N\Nc1ncnc2ccccc12)/c1ccccc1	6*	74*	0.3	63	6	132*
CSc1ccc(CNc2ccccn2)cc1	2	45	0.5	41	/	129*
COC(=O)CSc1ccc(S(=O)(=O)N2CCCCCC2)cc1[N+](=O)[O-]	1.1	0	1	4	-1	99
CNc1nc(-c2ccc([N+](=O)[O-])cc2)cs1	2.1	15	0.8	34	5	137*
Cc1ccc(Nc2cc(-n3cccn3)ncn2)c(C)c1	3.5*	1	1	128	0	141*
CCCCn1c(=O)nc2n(-c3ccc(Cl)cc3)c3ccccc3cc-2c1=O	1.1	-5	1	3	13	102
Cc1ccnc2nc(C(=O)OCC(=O)NC(=O)NCc3ccco3)nn12	1.3	-6	1.1	8	4	93
COc1cccc2cc(C(=O)Nc3cccc(C)n3)c(=O)oc12	/	54*	0.5	/	/	/
O=C(c1ccccc1Sc1ccc([N+](=O)[O-])cc1Cl)N1CCOCC1	1.2	-6	1.1	-4	45*	94
COc1ccc(C(=O)/C=C/Nc2cc(C)ccn2)cc1	/	/	/	/	-11	/
